Data: ChEMBL document CHEMBL1125291, “New 8-(trifluoromethyl)-substituted quinolones. The benefits of the 8-fluoro group with reduced phototoxic risk” (1992)
Converted amounts (≈) assume the structure as drawn.

Legend:
[1] = species: Mus musculus; assay: Days of the first positive reaction in […] mice.; assay type: functional
Method in brief: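 Phototoxic skin reaction test in depilated female CD-1 mice. A single oral dose (gavage) or subcutaneous dose was given, followed 1 h later by 3 h of UVA exposure (320–400 nm). The regimen was repeated for up to 4 consecutive days, with initial doses of 30, 100 and 300 mg/kg. PTD50 was derived by the probit method. The first day of positive reaction and the no-effect dose were taken from the raw data.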

[2] = species: Mus musculus; assay: Number of mice which show positive phototoxic reaction in 5 mice; assay type: functional
[3] = tested on: Escherichia coli; assay: In vivo efficacy in mouse protection test in Escherichia coli Vogel administered by subcutaneous injection.; assay type: functional; conditions: Escherichia coli, sc; read-out: PD50
Method in brief: (§1)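 Acute lethal systemic infections in female Charles River CD-1 mice. A single dose was given at challenge, orally by gavage or by subcutaneous injection. PD50 (median protective dose, mg/kg) was determined.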

[4] = tested on: Escherichia coli; assay: In vivo efficacy in mouse protection test in Escherichia coli Vogel dose administered orally by gavage.; assay type: functional; conditions: Escherichia coli, po; read-out: PD50; method in brief: as §1
[5] = tested on: Escherichia coli; assay: Minimum inhibitory concentration (MIC) against gram negative bacteria Escherichia coli H-560.; assay type: functional; conditions: Escherichia coli; read-out: MIC
Method in brief: (§2)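 MICs were determined by standard broth microtitration against 11 Gram-positive and Gram-negative organisms, in µg/mL. Values come from duplicate or triplicate experiments and are accurate to ±50%.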

[6] = tested on: Escherichia coli; assay: Minimum inhibitory concentration (MIC) against gram negative bacteria Escherichia coli Vogel.; assay type: functional; conditions: Escherichia coli; read-out: MIC; method in brief: as §2
[7] = tested on: Enterobacter cloacae; assay: Minimum inhibitory concentration (MIC) against gram negative bacteria Enterobacter cloacae MA-2646.; assay type: functional
[8] = tested on: Klebsiella pneumoniae; assay: Minimum inhibitory concentration (MIC) against gram negative bacteria Klebsiella pneumoniae MGH-2.; assay type: functional; conditions: Klebsiella pneumoniae; read-out: MIC; method in brief: as §2
[9] = species: Mus musculus; assay: Dose required to induce phototoxic reaction in 50% of mice by probit method at different dosage forms.; assay type: functional
[10] = species: Mus musculus; assay: Dose which has no effect to induce phototoxic reaction in 50% of mice by probit method.; assay type: functional
[11] = tested on: Mus musculus; assay: Maximum tolerance dose was measured for phototoxic skin reaction by po administration; assay type: functional
[12] = Minimum inhibitory concentration (MIC) against gram negative bacteria Prot. rettgeri M-1771.; assay type: functional, Providencia rettgeri; conditions: Providencia rettgeri; read-out: MIC; method in brief: as §2
[13] = tested on: Pseudomonas aeruginosa; assay: Minimum inhibitory concentration (MIC) against gram negative bacteria Pseudomonas aeruginosa UI-18.; assay type: functional; conditions: Pseudomonas aeruginosa; read-out: MIC; method in brief: as §2
[14] = tested on: Staphylococcus aureus; assay: Minimum inhibitory concentration (MIC) against gram positive bacteria Staphylococcus aureus H-228.; assay type: functional; conditions: Staphylococcus aureus; read-out: MIC; method in brief: as §2
[15] = tested on: Staphylococcus aureus; assay: Minimum inhibitory concentration (MIC) against gram positive bacteria Staphylococcus aureus UC-76.; assay type: functional; conditions: Staphylococcus aureus; read-out: MIC; method in brief: as §2
[16] = tested on: Enterococcus faecalis; assay: Minimum inhibitory concentration (MIC) against gram positive bacteria Streptococcus faecalis MGH-2.; assay type: functional; conditions: Enterococcus faecalis; read-out: MIC; method in brief: as §2
[17] = tested on: Streptococcus pneumoniae; assay: Minimum inhibitory concentration (MIC) against gram positive bacteria Streptococcus pneumoniae SV-1.; assay type: functional; conditions: Streptococcus pneumoniae; read-out: MIC; method in brief: as §2
[18] = tested on: Streptococcus pyogenes; assay: Minimum inhibitory concentration (MIC) against gram positive bacteria Streptococcus pyogenes C-203.; assay type: functional; conditions: Streptococcus pyogenes; read-out: MIC; method in brief: as §2
[19] = tested on: Streptococcus pneumoniae; assay: In vivo efficacy (s.c.) against Streptococcus pneumoniae SV-1 in mouse protection test; assay type: functional; conditions: Streptococcus pneumoniae, sc; read-out: PD50; method in brief: as §1
[20] = tested on: Streptococcus pneumoniae; assay: In vivo efficacy (orally) against Streptococcus pneumoniae SV-1 in mouse protection test; assay type: functional; conditions: Streptococcus pneumoniae, po; read-out: PD50; method in brief: as §1
[21] = tested on: Streptococcus pyogenes; assay: In vivo efficacy (s.c.) against Streptococcus pyogenes C-203 in mouse protection test; assay type: functional; conditions: Streptococcus pyogenes, sc; read-out: PD50; method in brief: as §1
[22] = tested on: Streptococcus pyogenes; assay: In vivo efficacy (orally) against Streptococcus pyogenes C-203 in mouse protection test; assay type: functional; conditions: Streptococcus pyogenes, po; read-out: PD50; method in brief: as §1

SMILES	Day of first positve reaction [1]	No. of pos rxns [2]	ED50 [3]	ED50 [4]	MIC [5]	MIC [6]	MIC [7]	MIC [8]	PTD50 [9]	No effect dose [10]	MTD [11]	MIC [12]	MIC [13]	MIC [14]	MIC [15]	MIC [16]	MIC [17]	MIC [18]	ED50 [19]	ED50 [20]	also measured
CC1(CN)CCN(c2c(F)cc3c(=O)c(C(=O)O)cn(C4CC4)c3c2C(F)(F)F)C1 (centres undefined)	0	0	3.1 mg/kg	8.5 mg/kg	0.1 µg/mL (≈ 0.234 µM)	0.2 µg/mL (≈ 0.468 µM)	0.2 µg/mL (≈ 0.468 µM)	0.4 µg/mL (≈ 0.936 µM)	>100 mg/kg	100 mg/kg	100 mg/kg	0.8 µg/mL (≈ 1.87 µM)	3.1 µg/mL (≈ 7.25 µM)	0.05 µg/mL (≈ 0.117 µM)	0.013 µg/mL (≈ 0.0304 µM)	0.2 µg/mL (≈ 0.468 µM)	0.05 µg/mL (≈ 0.117 µM)	0.05 µg/mL (≈ 0.117 µM)	0.4 mg/kg	1.1 mg/kg	–
C[C@@H]1CN(c2c(F)cc3c(=O)c(C(=O)O)cn(C4CC4)c3c2F)CCN1	4	1	0.2 mg/kg	0.7 mg/kg	0.1 µg/mL (≈ 0.275 µM)	0.025 µg/mL (≈ 0.0688 µM)	0.025 µg/mL (≈ 0.0688 µM)	0.025 µg/mL (≈ 0.0688 µM)	43 mg/kg	<30 mg/kg	30 mg/kg	0.1 µg/mL (≈ 0.275 µM)	0.4 µg/mL (≈ 1.1 µM)	0.2 µg/mL (≈ 0.55 µM)	0.1 µg/mL (≈ 0.275 µM)	0.4 µg/mL (≈ 1.1 µM)	0.4 µg/mL (≈ 1.1 µM)	0.2 µg/mL (≈ 0.55 µM)	–	–	ED50 [21]: 7.2 mg/kg; ED50 [22]: 14 mg/kg
C[C@@H]1CN(c2cc3c(cc2F)c(=O)c(C(=O)O)cn3C2CC2)CCN1	0	1	0.4 mg/kg	1.2 mg/kg	0.025 µg/mL (≈ 0.0724 µM)	0.025 µg/mL (≈ 0.0724 µM)	0.025 µg/mL (≈ 0.0724 µM)	0.05 µg/mL (≈ 0.145 µM)	>100 mg/kg	100 mg/kg	100 mg/kg	0.1 µg/mL (≈ 0.29 µM)	0.4 µg/mL (≈ 1.16 µM)	0.4 µg/mL (≈ 1.16 µM)	0.1 µg/mL (≈ 0.29 µM)	0.4 µg/mL (≈ 1.16 µM)	0.2 µg/mL (≈ 0.579 µM)	0.2 µg/mL (≈ 0.579 µM)	–	–	ED50 [21]: 12 mg/kg; ED50 [22]: 39 mg/kg
CC1(CN)CCN(c2c(F)cc3c(=O)c(C(=O)O)cn(C4CC4)c3c2F)C1 (centres undefined)	1	5	3 mg/kg	1.8 mg/kg	0.006 µg/mL (≈ 0.0159 µM)	0.013 µg/mL (≈ 0.0344 µM)	0.013 µg/mL (≈ 0.0344 µM)	0.025 µg/mL (≈ 0.0662 µM)	<30 mg/kg	<30 mg/kg	30 mg/kg	0.05 µg/mL (≈ 0.132 µM)	0.4 µg/mL (≈ 1.06 µM)	0.013 µg/mL (≈ 0.0344 µM)	–	0.006 µg/mL (≈ 0.0159 µM)	0.003 µg/mL (≈ 0.00795 µM)	0.003 µg/mL (≈ 0.00795 µM)	0.3 mg/kg	1.2 mg/kg	–
NC1CCN(c2c(F)cc3c(=O)c(C(=O)O)cn(C4CC4)c3c2F)CC1	2	5	1.2 mg/kg	3.7 mg/kg	0.05 µg/mL (≈ 0.138 µM)	0.1 µg/mL (≈ 0.275 µM)	0.1 µg/mL (≈ 0.275 µM)	0.1 µg/mL (≈ 0.275 µM)	55 mg/kg	30 mg/kg	100 mg/kg	0.2 µg/mL (≈ 0.55 µM)	0.8 µg/mL (≈ 2.2 µM)	0.1 µg/mL (≈ 0.275 µM)	0.025 µg/mL (≈ 0.0688 µM)	0.2 µg/mL (≈ 0.55 µM)	0.4 µg/mL (≈ 1.1 µM)	0.4 µg/mL (≈ 1.1 µM)	3.6 mg/kg	15 mg/kg	–
C[C@@H]1CN(c2c(F)cc3c(=O)c(C(=O)O)cn(C4CC4)c3c2C(F)(F)F)CCN1	0	0	1.4 mg/kg	1.6 mg/kg	0.05 µg/mL (≈ 0.121 µM)	0.1 µg/mL (≈ 0.242 µM)	0.2 µg/mL (≈ 0.484 µM)	0.4 µg/mL (≈ 0.968 µM)	>100 mg/kg	100 mg/kg	100 mg/kg	0.8 µg/mL (≈ 1.94 µM)	3.1 µg/mL (≈ 7.5 µM)	0.4 µg/mL (≈ 0.968 µM)	0.2 µg/mL (≈ 0.484 µM)	0.8 µg/mL (≈ 1.94 µM)	0.8 µg/mL (≈ 1.94 µM)	0.8 µg/mL (≈ 1.94 µM)	–	–	ED50 [21]: 21 mg/kg; ED50 [22]: 23 mg/kg
